Source: ChEMBL document CHEMBL1140334, “Synthesis and structure-activity relationships of pyrazine-pyridine biheteroaryls as novel, potent, and selective vascular endothelial growth factor receptor-2 inhibitors” (J Med Chem, 2005)

Columns and labels:
[1] = Inhibition of cyclin-dependent kinase 1 activity
Summary of the method: (§1)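 Radiometric kinase assay. Conditions varied slightly per kinase. Stopped with PBS/100 mM EDTA, read by scintillation counting. IC50 by linear regression of % inhibition, mean of at least two determinations.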

[2] = target: T1, Vascular endothelial growth factor receptor 2 (Homo sapiens, UniProt P35968); assay: Inhibition of vascular endothelial growth factor receptor 2; summary of the method: as §1
T1 sequence (P35968 whole entry): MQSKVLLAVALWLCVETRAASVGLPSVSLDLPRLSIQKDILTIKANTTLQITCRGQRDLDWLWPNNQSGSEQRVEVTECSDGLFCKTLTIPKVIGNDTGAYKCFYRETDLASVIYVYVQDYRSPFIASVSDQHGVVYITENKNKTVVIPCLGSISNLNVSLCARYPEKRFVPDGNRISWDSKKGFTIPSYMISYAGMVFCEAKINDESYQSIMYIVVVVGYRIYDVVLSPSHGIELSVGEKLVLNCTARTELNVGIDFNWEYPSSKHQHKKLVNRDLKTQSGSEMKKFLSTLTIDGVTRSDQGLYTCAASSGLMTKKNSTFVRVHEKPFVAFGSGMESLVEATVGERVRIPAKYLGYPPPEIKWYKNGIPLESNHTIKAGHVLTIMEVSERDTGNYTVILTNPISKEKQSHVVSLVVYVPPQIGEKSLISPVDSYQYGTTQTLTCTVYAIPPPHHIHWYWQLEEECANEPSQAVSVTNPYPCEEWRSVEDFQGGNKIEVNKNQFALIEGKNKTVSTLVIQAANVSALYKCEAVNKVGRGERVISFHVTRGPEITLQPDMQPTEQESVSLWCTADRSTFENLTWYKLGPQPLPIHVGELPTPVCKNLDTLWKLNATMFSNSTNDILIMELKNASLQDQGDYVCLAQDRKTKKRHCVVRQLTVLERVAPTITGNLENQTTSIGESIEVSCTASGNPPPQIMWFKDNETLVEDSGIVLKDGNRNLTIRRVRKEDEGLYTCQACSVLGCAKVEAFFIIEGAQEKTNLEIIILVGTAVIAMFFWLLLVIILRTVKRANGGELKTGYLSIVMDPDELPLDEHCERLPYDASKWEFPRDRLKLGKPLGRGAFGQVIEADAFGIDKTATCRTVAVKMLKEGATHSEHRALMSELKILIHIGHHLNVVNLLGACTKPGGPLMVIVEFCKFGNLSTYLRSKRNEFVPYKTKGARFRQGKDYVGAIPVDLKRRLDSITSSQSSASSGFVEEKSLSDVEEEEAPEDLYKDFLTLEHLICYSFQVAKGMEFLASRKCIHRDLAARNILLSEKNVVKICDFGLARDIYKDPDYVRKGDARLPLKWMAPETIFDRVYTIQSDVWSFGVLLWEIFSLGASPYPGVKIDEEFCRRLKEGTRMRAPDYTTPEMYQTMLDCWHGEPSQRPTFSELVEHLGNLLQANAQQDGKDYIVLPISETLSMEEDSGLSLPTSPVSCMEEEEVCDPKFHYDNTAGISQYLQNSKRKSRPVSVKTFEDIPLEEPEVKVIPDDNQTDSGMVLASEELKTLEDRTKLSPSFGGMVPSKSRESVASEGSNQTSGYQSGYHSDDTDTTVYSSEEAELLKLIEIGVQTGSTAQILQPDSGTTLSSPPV

[3] = target: T1, Vascular endothelial growth factor receptor 2; assay: Inhibitory concentration (experimental) against vascular endothelial growth factor receptor 2; summary of the method: as §1
[4] = test system: MRC5; assay: Concentration required to inhibit proliferation of human MRC5 fibroblast cell growth
[5] = target: Glycogen synthase kinase-3 (Homo sapiens, UniProt P49840+P49841); assay: Inhibition of glycogen synthase kinase-3; format: protein assay; summary of the method: as §1
[6] = target: Casein kinase II (Homo sapiens, UniProt P19784+P67870+P68400); assay: Inhibition of casein kinase 2; format: protein-complex assay; summary of the method: as §1
Casein kinase II, sequence (P67870 whole entry): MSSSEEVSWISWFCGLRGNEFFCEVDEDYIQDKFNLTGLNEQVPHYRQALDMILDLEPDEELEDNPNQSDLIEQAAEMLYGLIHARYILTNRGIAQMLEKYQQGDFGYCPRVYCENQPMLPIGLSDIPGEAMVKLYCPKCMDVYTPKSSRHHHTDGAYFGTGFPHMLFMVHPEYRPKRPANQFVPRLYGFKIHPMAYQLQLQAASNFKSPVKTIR
Casein kinase II, sequence (P68400 whole entry): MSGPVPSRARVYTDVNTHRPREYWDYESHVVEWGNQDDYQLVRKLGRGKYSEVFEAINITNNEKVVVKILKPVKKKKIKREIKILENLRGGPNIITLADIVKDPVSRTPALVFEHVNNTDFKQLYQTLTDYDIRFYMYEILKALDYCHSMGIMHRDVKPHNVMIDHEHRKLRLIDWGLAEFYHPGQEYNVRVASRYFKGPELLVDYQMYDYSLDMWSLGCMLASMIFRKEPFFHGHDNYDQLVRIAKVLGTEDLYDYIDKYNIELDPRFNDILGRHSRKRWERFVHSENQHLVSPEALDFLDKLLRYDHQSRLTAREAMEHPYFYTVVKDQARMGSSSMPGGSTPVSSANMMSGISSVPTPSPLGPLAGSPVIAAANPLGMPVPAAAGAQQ
Casein kinase II, sequence (P19784 whole entry): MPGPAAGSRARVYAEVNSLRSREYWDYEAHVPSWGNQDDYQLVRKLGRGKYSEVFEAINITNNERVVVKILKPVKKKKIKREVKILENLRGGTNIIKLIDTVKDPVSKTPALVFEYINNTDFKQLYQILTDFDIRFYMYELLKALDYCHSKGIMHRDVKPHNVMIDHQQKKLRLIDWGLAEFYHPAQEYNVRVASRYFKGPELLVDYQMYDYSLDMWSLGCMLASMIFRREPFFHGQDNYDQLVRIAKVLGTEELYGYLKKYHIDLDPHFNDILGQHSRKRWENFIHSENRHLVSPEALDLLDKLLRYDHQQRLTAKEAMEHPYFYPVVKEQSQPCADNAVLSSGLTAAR

[7] = test system: HASMC; assay: Concentration required to inhibit proliferation of HASMC; conditions: Homo sapiens
[8] = test system: A-375; assay: Concentration required to inhibit proliferation of A375 human amelanotic melanoma cell growth
[9] = Inhibition of protein kinase A; summary of the method: as §1
[10] = target: Mitogen-activated protein kinase 1 (Homo sapiens, UniProt P28482); assay: Inhibition of mitogen-activated protein kinase; summary of the method: as §1
Mitogen-activated protein kinase 1, sequence (P28482 whole entry): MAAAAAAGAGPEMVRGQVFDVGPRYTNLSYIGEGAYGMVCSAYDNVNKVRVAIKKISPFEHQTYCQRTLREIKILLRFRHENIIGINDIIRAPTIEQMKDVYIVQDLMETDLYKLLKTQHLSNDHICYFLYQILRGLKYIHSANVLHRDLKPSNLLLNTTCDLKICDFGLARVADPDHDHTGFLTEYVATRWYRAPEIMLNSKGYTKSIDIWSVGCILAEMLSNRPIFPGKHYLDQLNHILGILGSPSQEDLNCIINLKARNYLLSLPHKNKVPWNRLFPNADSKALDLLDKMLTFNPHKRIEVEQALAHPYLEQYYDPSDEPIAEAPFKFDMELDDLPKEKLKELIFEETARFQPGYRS

[11] = test system: HUVEC; assay: Concentration inhibiting VEGF stimulated (2 ng/well) HUVE cell proliferation; conditions: Homo sapiens
[12] = test system: HUVEC; assay: Concentration required to inhibit proliferation of HUVEC; conditions: Homo sapiens
[13] = target: Insulin receptor (Homo sapiens, UniProt P06213); assay: Inhibition of insulin Receptor kinase; summary of the method: as §1
Insulin receptor, sequence (P06213 28-758 limits assumed): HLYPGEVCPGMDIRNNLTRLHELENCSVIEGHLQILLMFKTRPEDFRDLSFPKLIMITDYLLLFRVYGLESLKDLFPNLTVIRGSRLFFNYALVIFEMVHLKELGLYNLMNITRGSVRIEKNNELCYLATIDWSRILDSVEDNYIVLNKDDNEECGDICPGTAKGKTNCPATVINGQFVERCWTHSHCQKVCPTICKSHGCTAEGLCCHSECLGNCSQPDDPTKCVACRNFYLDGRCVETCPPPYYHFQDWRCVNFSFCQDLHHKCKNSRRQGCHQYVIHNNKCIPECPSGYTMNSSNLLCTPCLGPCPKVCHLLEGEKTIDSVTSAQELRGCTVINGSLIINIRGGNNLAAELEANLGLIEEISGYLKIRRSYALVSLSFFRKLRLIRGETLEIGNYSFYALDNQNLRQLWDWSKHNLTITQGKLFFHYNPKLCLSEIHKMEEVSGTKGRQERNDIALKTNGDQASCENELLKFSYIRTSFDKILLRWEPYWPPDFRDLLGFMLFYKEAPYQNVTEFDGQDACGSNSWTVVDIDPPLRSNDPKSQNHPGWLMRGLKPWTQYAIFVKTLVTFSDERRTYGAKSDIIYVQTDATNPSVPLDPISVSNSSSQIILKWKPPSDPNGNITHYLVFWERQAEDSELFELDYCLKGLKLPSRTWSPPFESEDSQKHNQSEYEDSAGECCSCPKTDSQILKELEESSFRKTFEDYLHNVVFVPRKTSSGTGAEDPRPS
Insulin receptor, sequence (P06213 763-1382 limits assumed): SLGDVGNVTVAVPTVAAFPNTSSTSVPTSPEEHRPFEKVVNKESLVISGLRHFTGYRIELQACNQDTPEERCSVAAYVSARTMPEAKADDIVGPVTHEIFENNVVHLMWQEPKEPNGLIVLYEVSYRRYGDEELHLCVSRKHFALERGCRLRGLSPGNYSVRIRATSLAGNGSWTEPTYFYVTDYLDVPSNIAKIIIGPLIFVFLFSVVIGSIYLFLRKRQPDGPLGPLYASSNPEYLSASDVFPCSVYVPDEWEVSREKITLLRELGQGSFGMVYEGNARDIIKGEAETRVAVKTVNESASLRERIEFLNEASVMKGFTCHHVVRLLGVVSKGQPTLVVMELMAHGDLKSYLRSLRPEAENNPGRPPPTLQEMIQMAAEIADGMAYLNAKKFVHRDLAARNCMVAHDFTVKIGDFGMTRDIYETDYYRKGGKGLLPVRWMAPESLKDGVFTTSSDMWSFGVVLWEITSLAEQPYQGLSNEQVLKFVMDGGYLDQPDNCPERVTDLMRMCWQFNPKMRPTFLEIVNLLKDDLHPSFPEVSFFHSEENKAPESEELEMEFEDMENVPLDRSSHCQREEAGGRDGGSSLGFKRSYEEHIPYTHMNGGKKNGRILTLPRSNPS

[14] = target: Casein kinase I; assay: Inhibition of casein kinase 1; format: protein assay
[15] = test system: HeLa; assay: Concentration required to inhibit proliferation of HeLa cell growth; conditions: Homo sapiens
[16] = test system: HCT-116; assay: Concentration required to inhibit proliferation of human HCT116 colon cancer cell growth

Row | Compound | IC50 [1] | IC50 [2] | IC50 [3] | other results
1 | Clc1cccc(Nc2cncc(-c3cncc(NCCOc4ccccc4)c3)n2)c1 | > 10000 nM | > 10000 nM | – | –
2 | O=C(O)CCCNc1cncc(-c2cncc(Nc3cccc(Cl)c3)n2)c1 | 5220 nM | 568 nM | 575 nM | –
3 | OCCCNc1cncc(-c2cncc(Oc3cccc(Cl)c3)n2)c1 | > 10000 nM | > 10000 nM | – | –
4 | Clc1cccc(Nc2cncc(-c3cncc(NCCCN4CCNCC4)c3)n2)c1 | 5620 nM | 236 nM | 234 nM | –
5 | Clc1cccc(Nc2cncc(-c3cncc(NCCCN4CCCCC4)c3)n2)c1 | 5380 nM | 399 nM | 398 nM | –
6 | O=C(CO)Nc1cncc(-c2cncc(Nc3cccc(Cl)c3)n2)c1 | > 10000 nM | 346 nM | 347 nM | –
7 | O=C(NCCCO)c1cncc(-c2cncc(Nc3cccc(Cl)c3)n2)c1 | > 10000 nM | 2380 nM | 2400 nM | –
8 | OCCCNc1cnc(F)c(-c2cncc(Nc3cccc(Cl)c3)n2)c1 | > 10000 nM | 251 nM | 251 nM | –
9 | Clc1cccc(Nc2cncc(-c3cncc(NCCCCc4ccncc4)c3)n2)c1 | 10000 nM | 266 nM | 263 nM | –
10 | OCCCNc1cncc(-c2cncc(Nc3cccc(F)c3)n2)c1 | > 10000 nM | 168 nM | 170 nM | –
11 | O=C(CCCNc1cncc(-c2cncc(Nc3cccc(Cl)c3)n2)c1)N1CCCCC1 | > 10000 nM | 610 nM | 617 nM | –
12 | OCCCNc1cncc(-c2cncc(Nc3ccccc3Cl)n2)c1 | > 10000 nM | 1010 nM | 1000 nM | –
13 | Clc1cccc(Nc2cncc(-c3cncc(NCCCc4ccncc4)c3)n2)c1 | > 10000 nM | 76 nM | 75.9 nM | –
14 | Clc1cccc(Nc2cncc(-c3cncc(NCCCn4cncn4)c3)n2)c1 | > 10000 nM | 67 nM | 67.6 nM | IC50 [4]: 6720 nM; IC50 [5]: 196 nM; IC50 [6]: 7200 nM; IC50 [7]: 2980 nM; IC50 [8]: 5160 nM; IC50 [9]: > 10000 nM; IC50 [10]: > 10000 nM; IC50 [11]: 57 nM; IC50 [12]: 1070 nM; IC50 [13]: > 10000 nM; IC50 [14]: 6500 nM; IC50 [15]: 6060 nM; IC50 [16]: > 10000 nM
15 | COc1cccc(Nc2cncc(-c3cncc(NCCCO)c3)n2)c1 | > 10000 nM | 740 nM | 741 nM | –
16 | Clc1ccc(Nc2cncc(-c3cncc(NCCCc4ccncc4)c3)n2)cc1 | > 10000 nM | 1000 nM | 1000 nM | –
17 | Clc1cccc(Nc2cncc(-c3cncc(NCCCN4CCOCC4)c3)n2)c1 | > 10000 nM | 180 nM | 182 nM | –
18 | OCCCNc1cncc(-c2cncc(NCc3ccccc3)n2)c1 | > 10000 nM | 1050 nM | 1050 nM | –
19 | COCC(=O)Nc1cncc(-c2cncc(Nc3cccc(Cl)c3)n2)c1 | > 10000 nM | 303 nM | 302 nM | –
